According to ChEMBL document CHEMBL1158168, “Condensed bridgehead nitrogen heterocyclic system: synthesis and pharmacological activities of 1,2,4-triazolo-[3,4-b]-1,3,4-thiadiazole derivatives of ibuprofen and biphenyl-4-yloxy acetic acid” (Eur J Med Chem, 2008):
Converted amounts (≈) assume the structure as drawn. The source made the active and inactive calls. No cut-off for these calls is given here.

Experiments:
[1] = system: Rattus norvegicus; assay: Antiinflammatory activity in Wistar albino rat assessed as inhibition of carrageenan-induced paw edema administered at equimolar oral dose relative to 10 mg/kg fluribiprofen measured 4 hrs after carrageenan challenge; assay type: functional
Method in brief: (§1)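 Wistar rats of either sex (180-200 g), six per group, dosed orally in a 0.5% CMC vehicle. One hour later, 0.1 mL of […] in 0.9% NaCl was injected sub-plantar into the right hind paw. Paw volume was read by plethysmometer before and 4 h after carrageenan, and percent inhibition was calculated.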

[2] = system: Staphylococcus aureus; assay: Antibacterial activity against Staphylococcus aureus ATCC 19433 by cup plate method; assay type: functional
Method in brief: (§2)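 Cup-plate diffusion on nutrient agar, with compounds dissolved in DMF. Compounds were tested at 200, 100, 50 and 25; those inhibiting at 25 were also tested at 12.5 and 6.25. MIC is the lowest concentration preventing visible growth on the plate.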

[3] = system: Escherichia coli; assay: Antibacterial activity against sEscherichia coli ATCC 25922 by cup plate method; assay type: functional; method in brief: as §2
[4] = system: Candida albicans; assay: Antimicrobial activity against Candida albicans ATCC 2091 by cup plate method; assay type: functional
Method in brief: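 Candida albicans grown on Sabouraud dextrose medium and tested by cup-plate diffusion, with compounds dissolved in DMF. Compounds were tested at 200, 100, 50 and 25; those inhibiting at 25 were also tested at 12.5 and 6.25. MIC is the lowest concentration preventing visible growth.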

[5] = system: Rattus norvegicus; assay: Gastrointestinal toxicity in rat assessed as gastric mucosal damage severity index administered at equimolar oral dose relative to 30 mg/kg fluribiprofen; assay type: organism-based, Gastric mucosa; set-up: dose 30 mg/kg, route oral; details: in vivo
Method in brief: (§3)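 Rats, six per group, were fasted 24 h with water allowed, then dosed orally in a 0.5% CMC vehicle. They were fed normally for 17 h and then sacrificed. Stomachs were opened along the greater curvature and mucosal lesions scored under a magnifier (0.5 redness to 3.0 for more than 5 ulcers). Severity index is the mean group score minus the control mean.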

[6] = system: Rattus norvegicus; assay: Antiinflammatory activity in Wistar albino rat assessed as inhibition of carrageenan-induced paw edema administered at equimolar oral dose relative to 70 mg/kg ibuprofen measured 4 hrs after carrageenan challenge; assay type: functional; method in brief: as §1
[7] = system: Mus musculus; assay: Analgesic activity in Swiss albino mouse assessed as effect on reaction time for tail withdrawal administered at 70 mg/kg, po after 4 hrs by tail immersion method; assay type: functional
Method in brief: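 Swiss albino mice of either sex (25-30 g), six per group. Compounds were given orally as a suspension in 0.5% w/v CMC in water. Tail-withdrawal reaction time was measured before dosing and 4 h after, by immersing the lower 5 cm of the tail in water held at 55 ± 0.5 °C.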

[8] = system: Rattus norvegicus; assay: Gastrointestinal toxicity in rat assessed as gastric mucosal damage severity index at 210 mg/kg, po; assay type: organism-based, Gastric mucosa; set-up: dose 210 mg/kg, route oral; details: in vivo; method in brief: as §3
[9] = system: Rattus norvegicus; assay: Inhibition of lipid peroxidation in rat assessed as malondialdehyde level per 100 mg of tissue at 210 mg/kg, po; assay type: functional
Method in brief: (§4)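 Gastric mucosa was scraped from the stomachs after ulcer scoring. 100 mg was homogenized in ice-cold 1.15% KCl and reacted with SDS, acetate buffer (pH 3.5) and 0.8% TBA at 95 °C for 60 min. The product was extracted into n-butanol/pyridine (15:1) and absorbance read at 532 nm. MDA was calculated using ε 1.56 × 10⁵ M⁻¹cm⁻¹ and expressed per 100 mg tissue.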

[10] = system: Rattus norvegicus; assay: Gastrointestinal toxicity in rat assessed as gastric mucosal damage severity index administered at equimolar oral dose relative to 210 mg/kg ibuprofen; assay type: organism-based, Gastric mucosa; set-up: dose 210 mg/kg, route oral; details: in vivo; method in brief: as §3
[11] = system: Rattus norvegicus; assay: Inhibition of lipid peroxidation in rat assessed as malondialdehyde level per 100 mg of tissue administered at equimolar oral dose relative to 210 mg/kg ibuprofen; assay type: functional; method in brief: as §4
[12] = system: Rattus norvegicus; assay: Hepatotoxicity in po dosed Wistar albino rat assessed as serum glutamate oxaloacetate transaminase activity after 7 days; assay type: toxicity, organism-based; details: in vivo, 168 h
[13] = system: Rattus norvegicus; assay: Hepatotoxicity in po dosed Wistar albino rat assessed as serum glutamate pyruvate transaminase activity after 7 days; assay type: toxicity, organism-based; details: in vivo, 168 h
[14] = system: Rattus norvegicus; assay: Hepatotoxicity in po dosed Wistar albino rat assessed as alkaline phosphatase activity after 7 days; assay type: toxicity, organism-based; details: in vivo, 168 h
[15] = system: Rattus norvegicus; assay: Hepatotoxicity in po dosed Wistar albino rat assessed as total protein content after 7 days; assay type: toxicity, organism-based; details: in vivo, 168 h
[16] = system: Rattus norvegicus; assay: Hepatotoxicity in po dosed Wistar albino rat assessed as total albumin content after 7 days; assay type: toxicity, organism-based; details: in vivo, 168 h
[17] = system: Rattus norvegicus; assay: Hepatotoxicity in po dosed Wistar albino rat assessed as hepatocyte necrosis after 7 days; assay type: toxicity, organism-based; details: hepatocytes, 168 h
[18] = system: Rattus norvegicus; assay: Antiinflammatory activity in Wistar albino rat assessed as inhibition of carrageenan-induced paw edema at 10 mg/kg, po measured 4 hrs after carrageenan challenge; assay type: functional
Method in brief: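 Wistar albino rats of either sex, 180-200 g, groups of six; oral dosing, vehicle 0.5% CMC. 0.1 mL of 0.1% carrageenan in sterile 0.9% NaCl injected subplantar into the right hind paw 1 h after dosing. Paw volume measured by plethysmometer before and 4 h after carrageenan; percent inhibition calculated.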

[19] = system: Rattus norvegicus; assay: Gastrointestinal toxicity in rat assessed as gastric mucosal damage severity index at 30 mg/kg, po; assay type: organism-based, Gastric mucosa; set-up: dose 30 mg/kg, route oral; details: in vivo
Method in brief: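 Rats, groups of six, food but not water withheld 24 h; oral dosing in 0.5% CMC. Normal diet for 17 h, then sacrificed. Stomach opened along the greater curvature and inspected under a magnifying glass. Scored 0.5 redness to 3.0 (>5 ulcers); severity index is the group mean score minus the control mean.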

[20] = system: Rattus norvegicus; assay: Inhibition of lipid peroxidation in rat assessed as malondialdehyde level per 100 mg of tissue at 30 mg/kg, po; assay type: functional
Method in brief: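 Gastric mucosa scraped from stomachs after ulcerogenicity testing; 100 mg homogenized in 1.15% ice-cold KCl. TBA method with SDS and acetate buffer pH 3.5, heated at 95 °C for 60 min. Extracted into n-butanol/pyridine 15:1, absorbance read at 532 nm. Expressed as nmol MDA/100 mg tissue using ε 1.56 × 10⁵ cm⁻¹ M⁻¹.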

[21] = system: Mus musculus; assay: Analgesic activity in Swiss albino mouse assessed as effect on reaction time for tail withdrawal administered at 10 mg/kg, po after 4 hrs by tail immersion method; assay type: functional
Method in brief: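 Swiss albino mice of either sex, 25-30 g, groups of six; oral dosing as suspension in 0.5% w/v CMC in water. Tail immersion: lower 5 cm of tail dipped in water held at 55 ± 0.5 °C. Reaction time taken before and 4 h after dosing.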

SMILES | inhibition in vivo [1] [%] | MIC [2] [µg/mL] | MIC [3] [µg/mL] | MIC [4] [µg/mL] | inhibition in vivo [6] [%] | other results
Nc1ccc(-c2nn3c(COc4ccc(-c5ccccc5)cc4)nnc3s2)cc1 | 76.5 | 50 (≈ 125 µM) | 200 (≈ 501 µM) | 200 (≈ 501 µM) |  | UI [5]: 0.417
CC1COc2c(N3CCN(C)CC3)c(F)cc3c(=O)c(C(=O)O)cn1c23 (stereo unspecified) [OFLOXACIN] |  | 6.25 (≈ 17.3 µM) | 6.25 (≈ 17.3 µM) |  |  | 
Clc1ccc(-c2nn3c(COc4ccc(-c5ccccc5)cc4)nnc3s2)c(Cl)c1 |  | 25 (≈ 55.1 µM) | 50 (≈ 110 µM) |  |  | 
CC(=O)N1CCN(c2ccc(OCC3COC(Cn4ccnc4)(c4ccc(Cl)cc4Cl)O3)cc2)CC1 (stereo unspecified) [KETOCONAZOLE] |  |  |  | 6.25 (≈ 11.8 µM) |  | 
CC(C)Cc1ccc(C(C)c2nnc3sc(-c4ccccc4N)nn23)cc1 (stereo unspecified) |  | 200 (≈ 530 µM) | 100 (≈ 265 µM) | 12.5 (≈ 33.1 µM) | 57.6 | 
CC(C)Cc1ccc(C(C)C(=O)O)cc1 (stereo unspecified) [IBUPROFEN] |  |  |  |  |  | inhibition in vivo at 70 mg/kg [7]: 74.1%; UI [8]: 2; Activity [9]: 7.79 nmol
CC(C)Cc1ccc(C(C)c2nnc3sc(-c4ccc(N)cc4)nn23)cc1 (stereo unspecified) |  | 200 (≈ 530 µM) | 12.5 (≈ 33.1 µM) | 200 (≈ 530 µM) | 78.8 | UI [10]: 0.75; Activity [11]: 5.65 nmol
CC(C)Cc1ccc(C(C)c2nnc3sc(Cc4ccccc4Nc4c(Cl)cccc4Cl)nn23)cc1 (stereo unspecified) |  | 50 (≈ 93.2 µM) | 200 (≈ 373 µM) | 200 (≈ 373 µM) | 18.2 | 
CCCCNc1nn2c(COc3ccc(-c4ccccc4)cc3)nnc2s1 | 65.9 |  | 100 (≈ 264 µM) | 25 (≈ 65.9 µM) |  | Activity [2]: inactive
CC(C)Cc1ccc(C(C)c2nnc3sc(Nc4ccccc4)nn23)cc1 (stereo unspecified) |  | 100 (≈ 265 µM) | 25 (≈ 66.2 µM) |  | 68.2 | Activity [4]: inactive; UI [10]: 0.667; Activity [11]: 5.12 nmol
CC(C)Cc1ccc(C(C)c2nnc3sc(COc4ccc(Cl)cc4Cl)nn23)cc1 (stereo unspecified) |  | 200 (≈ 433 µM) | 25 (≈ 54.2 µM) | 100 (≈ 217 µM) | 38.6 | 
c1ccc(-c2ccc(OCc3nnc4sc(-c5ccccc5)nn34)cc2)cc1 | 65.1 | 25 (≈ 65 µM) | 25 (≈ 65 µM) |  |  | Activity [4]: inactive
Cc1ccc(Nc2nn3c(COc4ccc(-c5ccccc5)cc4)nnc3s2)c(C)c1 | 39.4 |  | 50 (≈ 117 µM) | 100 (≈ 234 µM) |  | Activity [2]: inactive
CCCCNc1nn2c(C(C)c3ccc(CC(C)C)cc3)nnc2s1 (stereo unspecified) |  | 200 (≈ 559 µM) | 100 (≈ 280 µM) | 50 (≈ 140 µM) | 80.3 | UI [10]: 1; Activity [11]: 5.78 nmol
CC(C)Cc1ccc(C(C)c2nnc3sc(Nc4ccc(F)cc4)nn23)cc1 (stereo unspecified) |  | 200 (≈ 506 µM) | 200 (≈ 506 µM) | 200 (≈ 506 µM) | 28 | 
Cc1ccc(Nc2nn3c(C(C)c4ccc(CC(C)C)cc4)nnc3s2)c(C)c1 (stereo unspecified) |  | 200 (≈ 493 µM) | 50 (≈ 123 µM) | 200 (≈ 493 µM) | 53 | 
CC(C)Cc1ccc(C(C)c2nnc3sc(-c4ccc(Cl)cc4Cl)nn23)cc1 (stereo unspecified) |  | 200 (≈ 464 µM) | 200 (≈ 464 µM) | 200 (≈ 464 µM) | 80.3 | UI [10]: 0.333; Activity [11]: 5.04 nmol; Activity [12]: 147.5 U/ml; Activity [13]: 28.17 U/ml; Activity [14]: 15.18 U/ml; Activity [15]: 1.89 g/dL; Activity [16]: 1.8 g/dL; Activity [17]: Non-toxic
Nc1ccccc1-c1nn2c(COc3ccc(-c4ccccc4)cc3)nnc2s1 | 47.7 | 25 (≈ 62.6 µM) | 50 (≈ 125 µM) | 25 (≈ 62.6 µM) |  | 
CC(C(=O)O)c1ccc(-c2ccccc2)c(F)c1 (stereo unspecified) [FLURBIPROFEN] |  |  |  |  |  | inhibition in vivo at 10 mg/kg [18]: 80.3%; UI [19]: 1.666; Activity [20]: 7.51 nmol; inhibition in vivo at 10 mg/kg [21]: 69.5%
c1ccc(Nc2nn3c(COc4ccc(-c5ccccc5)cc4)nnc3s2)cc1 |  |  | 25 (≈ 62.6 µM) | 200 (≈ 501 µM) |  | Activity [2]: inactive
Clc1ccc(-c2nn3c(COc4ccc(-c5ccccc5)cc4)nnc3s2)cc1 | 78.8 | 100 (≈ 239 µM) | 25 (≈ 59.7 µM) | 50 (≈ 119 µM) |  | UI [5]: 0.833
Clc1ccc(OCc2nn3c(COc4ccc(-c5ccccc5)cc4)nnc3s2)c(Cl)c1 | 50.8 | 25 (≈ 51.7 µM) | 50 (≈ 103 µM) | 50 (≈ 103 µM) |  | 
Fc1ccc(Nc2nn3c(COc4ccc(-c5ccccc5)cc4)nnc3s2)cc1 | 78.2 |  | 25 (≈ 59.9 µM) |  |  | Activity [2]: inactive; Activity [4]: inactive; UI [5]: 0.666; Activity [12]: 137 U/ml; Activity [13]: 26.5 U/ml; Activity [14]: 17.07 U/ml; Activity [15]: 0.9 g/dL; Activity [16]: 0.71 g/dL; Activity [17]: Non-toxic
